# Measured values taken from ChEMBL document CHEMBL1131376, “Steroidal and nonsteroidal sulfamates as potent inhibitors of steroid sulfatase” (J Med Chem, 1998).
# Key:
# [1] = target: T1, Steryl-sulfatase (Homo sapiens) (UniProt P08842); assay: In vitro inhibition of Estrone Sulfatase in intact MCF-7 breast cancer cells at a concentration of 10 uM.; format: cell-based; settings: MCF7
# T1 sequence (whole entry): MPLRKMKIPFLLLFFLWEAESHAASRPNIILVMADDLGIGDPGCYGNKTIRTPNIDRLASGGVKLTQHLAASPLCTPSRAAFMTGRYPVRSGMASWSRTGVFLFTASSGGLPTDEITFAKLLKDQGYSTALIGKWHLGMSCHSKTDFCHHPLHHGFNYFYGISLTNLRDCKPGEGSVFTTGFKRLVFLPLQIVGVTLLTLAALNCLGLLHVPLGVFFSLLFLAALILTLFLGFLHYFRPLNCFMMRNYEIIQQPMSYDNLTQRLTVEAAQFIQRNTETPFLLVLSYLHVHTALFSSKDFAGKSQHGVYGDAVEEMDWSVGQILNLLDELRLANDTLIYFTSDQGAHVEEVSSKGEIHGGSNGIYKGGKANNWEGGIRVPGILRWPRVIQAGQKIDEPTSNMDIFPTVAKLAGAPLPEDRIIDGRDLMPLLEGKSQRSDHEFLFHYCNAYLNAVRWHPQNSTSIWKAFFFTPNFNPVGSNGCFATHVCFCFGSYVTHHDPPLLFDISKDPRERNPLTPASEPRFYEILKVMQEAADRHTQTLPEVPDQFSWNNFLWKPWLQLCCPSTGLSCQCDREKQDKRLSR
# [2] = target: T1, Steryl-sulfatase (Homo sapiens); assay: In vitro inhibition of Estrone Sulfatase in placental microsomes at a concentration of 10 uM.; settings: Placenta
# [3] = target: T1, Steryl-sulfatase (Homo sapiens); assay: In vitro inhibition of Estrone Sulfatase in placental microsomes at a concentration of 100 uM.; settings: Placenta
# How it was run: (§1)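 Placental microsomes (100 000 g pellet; 125 µg protein/mL) incubated 30 min with [³H]estrone sulfate (4 × 10⁵ dpm) brought to 20 µM with unlabelled substrate, with or without inhibitor. Product extracted into toluene, with [4-¹⁴C]estrone to correct for procedural losses. % inhibition given as mean ± s.d. of triplicates.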
# [4] = target: T1, Steryl-sulfatase (Homo sapiens); assay: In vitro inhibition of Estrone Sulfatase in placental microsomes at a concentration of 50 uM.; settings: Placenta; how it was run: as §1
# [5] = target: T1, Steryl-sulfatase (Homo sapiens); assay: In vitro inhibition of Estrone Sulfatase in intact MCF-7 breast cancer cells at a concentration of 0.1 uM.; format: cell-based; settings: MCF7
# [6] = target: T1, Steryl-sulfatase (Homo sapiens); assay: In vitro inhibition of Estrone Sulfatase in intact MCF-7 breast cancer cells at a concentration of 1.0 uM.; format: cell-based; settings: MCF7
inhibition [1],inhibition [2],inhibition [3],inhibition [4],inhibition [5],inhibition [6],Compound
71.5%,79.4%,96.3%,94.3%,9.9%,28.3%,NS(=O)(=O)Oc1ccc2c(C(F)(F)F)cc(=O)oc2c1
39.1%,< 10%,< 10%,< 10%,< 10%,17.4%,Cc1cc(=O)oc2ccc(OS(N)(=O)=O)cc12
76.2%,< 10%,34.5%,33.2%,49%,60.6%,NS(=O)(=O)Oc1ccc2c(c1)CCC=C2
72.1%,< 10%,69.9%,42.9%,33.8%,34.1%,COc1cc2ccc(=O)oc2cc1OS(N)(=O)=O
78.1%,16.1%,56.1%,54.3%,< 10%,11.7%,NS(=O)(=O)Oc1ccc2c(c1)CCCC2=O
75.1%,17.4%,12.5%,11.5%,9.3%,46.4%,Cc1c(C)c2ccc(OS(N)(=O)=O)c(C)c2oc1=O
32.3%,53.4%,82.1%,70.6%,< 10%,< 10%,CC1CC(=O)Oc2cc(OS(N)(=O)=O)ccc21 (centres undefined)
31.2%,< 10%,< 10%,< 10%,< 10%,< 10%,Cc1cc(=O)oc2cc(OS(N)(=O)=O)c(OS(N)(=O)=O)cc12
90.4%,78.2%,94.4%,91.9%,23.9%,66%,NS(=O)(=O)Oc1ccc2ccc(=O)oc2c1

# More lines, now with the values behind:
Compound,inhibition [1],inhibition [2],inhibition [3],inhibition [4],inhibition [5],inhibition [6]
NS(=O)(=O)Oc1ccc2c(c1)C(=O)CC2,99%,< 10%,< 10%,< 10%,33%,91%
Cc1cc(=O)oc2cc(OS(N)(=O)=O)ccc12,,,99%,97.8%,42.9%,85.6%
NS(=O)(=O)Oc1ccc2c(c1)C(=O)CCC2,93.5%,12.3%,27%,16.5%,10.4%,47.8%
NS(=O)(=O)Oc1ccc2c(c1)OC(=O)CC2,28.5%,< 10%,34.4%,15%,12%,30.2%
NS(=O)(=O)Oc1cccc2c1CCC2=O,74.1%,< 10%,< 10%,< 10%,< 10%,15.5%
Cc1cc(=O)oc2cc(O)c(OS(N)(=O)=O)cc12,< 10%,< 10%,< 10%,< 10%,< 10%,< 10%
NS(=O)(=O)Oc1ccc2c(c1)CCC2=O,71.3%,19.6%,50.3%,37.7%,13.5%,22.6%
NS(=O)(=O)Oc1ccc2c(c1)CCCC2,78.8%,< 10%,12.5%,< 10%,51.7%,56.7%
NS(=O)(=O)Oc1ccc2c(c1)OCC=C2,99.3%,19.9%,47.2%,36.9%,11.4%,68.2%
Cc1c(C)c2ccc(OS(N)(=O)=O)cc2oc1=O,,96.9%,99.2%,98.8%,,
